B2AR ag – human beta-2 adrenergic receptor agonism by FAP; P07550; Am2.2-beta2AR cells, FAP receptor internalization, flow cytometry; AID 504454; 340,000 tested, 0.43% active; response, % (concentration not given with the values);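 active = response above a set limit, near 3 SD of response in nonfluorescent compounds, cut at about 42% in these data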
Target sequence (P07550 whole entry, looked up): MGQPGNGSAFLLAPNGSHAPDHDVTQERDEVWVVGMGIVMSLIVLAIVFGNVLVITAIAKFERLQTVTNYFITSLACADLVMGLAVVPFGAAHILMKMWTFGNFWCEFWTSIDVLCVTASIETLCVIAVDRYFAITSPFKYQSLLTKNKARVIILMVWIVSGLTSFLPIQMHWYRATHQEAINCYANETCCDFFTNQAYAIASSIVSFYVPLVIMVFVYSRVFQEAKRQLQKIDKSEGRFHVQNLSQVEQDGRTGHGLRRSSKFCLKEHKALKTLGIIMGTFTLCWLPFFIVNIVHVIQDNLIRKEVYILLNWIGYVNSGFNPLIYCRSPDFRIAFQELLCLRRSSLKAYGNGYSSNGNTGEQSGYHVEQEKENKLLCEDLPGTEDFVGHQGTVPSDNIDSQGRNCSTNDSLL
Dynein cargo inh – blocks dynein driven cargo transport along microtubules | 3617.4 mouse cells, GR-EGFP nuclear translocation imaging; test concentration mostly 20 µM; stimulated with dexamethasone, 1 µM; hits give low values | z-score, hits read low | 220,000 tested, 0.47% active | AID 1381;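 active = plate z-score of nuclear minus cytoplasmic receptor signal below a set negative limit, without overly bright fluorescence or cell loss, cut at about -3.5 in these data, passing the limit was not always enough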;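 note: z-score of nuclear minus cytoplasmic ring GR-EGFP intensity difference per well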
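Buffer or medium: tet-free, stripped-serum medium; reagent: dexamethasone at 1.0 µM final, 30 min; incubation: 48 h induction, 1 h compound, 30 min dex at 37 °C; measured by: formaldehyde fixation, Hoechst nuclear stain, 10x automated fluorescence imaging; read-out: nuclear-to-cytoplasmic GR-EGFP distribution per well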
MEKK3 PB1 HTS – raises or lowers MEK5 binding to the human MEKK3 PB1 domain; bead-based flow cytometry, Alexa488-MEK5 binding to MEKK3; actives lie on both sides; 0 = blocked by unlabeled MEK5, 100 = vehicle; 290,000 tested, 1.4% active; binding response (% of control), % at 10 µM;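 active = binding response more than 3 SD above or below the average of its plate-row segment, actives on both sides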;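 note: Alexa488 bead fluorescence after subtracting the streptavidin-only scavenger bead signal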
MEKK2mut PB1 HTS – signal of MEK5 binding to mutant human MEKK2 PB1 domain; bead flow cytometry, Alexa488-MEK5 binding to MEKK2 mutant; percent response, % at 10 µM; 290,000 tested, 0.35% active; in the data active = percent response above about 24%, passing the limit was not always enough
MEKK2 WT-MEK5 – raises or lowers MEK5 binding to wildtype human MEKK2 PB1 domain; 290,000 tested, 1.1% active; AID 1531; binding response (% of control), % at 10 µM; bead flow cytometry, Alexa488-MEK5 binding to MEKK2 WT; actives lie on both sides; in the data active = binding response below about 67% or above about 130%
ATG4B inhibitor – ATG4B (human) cysteine protease inhibition; ATG4B cleavage of LC3-PLA2, NBD-HPC fluorescence, 1 h; inhibition, % at 8.33 µM; 340,000 tested, 0.51% active; in the data active = inhibition above about 40%
MEKK2wt confirm – raises or lowers MEK5 binding to wildtype human MEKK2, retest | shares compounds with MEKK3 PB1 HTS | bead flow cytometry, Alexa488-MEK5 binding to MEKK2 WT; actives lie on both sides | binding response (% of control), % at 10 µM | 5,900 tested, 2.4% active; in the data active = binding response below about 16% or above about 210%; inactive = in between
MEKK2mut-MEK5 – signal of MEK5 binding to mutant human MEKK2, retest; shares compounds with MEKK3 PB1 HTS; 5,900 tested, 2% active; AID 1893; bead flow cytometry, Alexa488-MEK5 binding to MEKK2 mutant; percent response, % at 10 µM; in the data active = percent response mostly above about 71%, no sharp cut-off; inactive = mostly below about 38%;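 note: higher means compound restores mutant binding toward wildtype level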
MEKK3 confirm – MEKK3-MEK5 PB1 inhibition, single concentration confirmation | shares compounds with MEKK3 PB1 HTS | bead flow cytometry, Alexa488-MEK5 binding to MEKK3; hits give low values | binding response (% of control), % at 10 µM | 5,900 tested, 1.8% active | AID 1894;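 active = binding response below 72% of control, or above a set upper limit, though filed actives all read lower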;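 note: 100% = DMSO only wells and 0% = binding blocked by excess unlabeled MEK5; lower values mean stronger disruption of MEK5 binding to MEKK3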
Numbers without * were called inactive; . = no result shown; [ ] = dose if it differs, or a comment. Sampled rows, rich in hits. Any-hit rate of the full collection: about 2.9%.

SMILES | B2AR ag | Dynein cargo inh | MEKK3 PB1 HTS | MEKK2mut PB1 HTS | MEKK2 WT-MEK5 | ATG4B inhibitor | MEKK2wt confirm | MEKK2mut-MEK5 | MEKK3 confirm
C=CCN1C(=O)NC(=O)/C(=C/c2cc3c4c(c2)CCCN4CCC3)C1=O | 2 | -0.13 | 93 | 8 | 26*[inhibitor] | 1 | 89 | -15 | 98
COc1cc2[nH]c(=O)n(-c3cccc(Cl)c3)c(=O)c2cc1OC | 1 | 1.4 | 105 | 9 | 108 | -17 | . | . | .
CCN1C(=O)NC(=O)/C(=C/c2cc(C)n(-c3sc(C)c(C)c3C#N)c2C)C1=O | 5 | 0.3 | 130* | 1 | 102 | -3 | 99 | 10 | 101
CN1CCN(c2cn[nH]c(=O)c2Cl)CC1 | 1 | -0.79 | 98 | -7 | 96 | 3 | . | . | .
COC(=O)C(O)(c1ccc(NC(=S)NC(=O)c2ccc(Cl)cc2Cl)cc1)C(F)(F)F (stereo unspecified) | 0 | 0.079 | 148* | 3 | 106 | -6 | 92 | -4 | 102
CCCCCCCSc1cc(OC)c(CCNC)cc1OC | 32 | 0.65 | 92 | 23 | 149* | 11 | 130 | 11 | 81
Cc1ccccc1-n1c(C)nc2sccc2c1=O | -3 | -0.39 | 2.0*[inhibitor] | -18 | 3.0*[inhibitor] | -3 | 106 | 6 | 106
COc1ccc2c3c([nH]c2c1)C(C)=NCC3 | -66 | 0.015 | 82 | 4 | 29*[inhibitor] | 4 | 103 | -3 | 100
CC(Cc1ccccc1)N(C)CC1C(=O)C2CCC1C2 (stereo unspecified) | 7 | . | . | . | . | 10 | . | . | .
CN[C@@H]1C[C@@H](c2ccc(Cl)c(Cl)c2)c2ccccc21 | . | . | 106 | 11 | 142* | . | 133 | 11 | 106
c1cc2c(cc1NC1=NCCO1)CCCC2 | -3 | . | . | . | . | 2 | . | . | .
CCOc1cccc(CNCCc2c(C)[nH]c3ccc(OC(F)(F)F)cc23)c1O | 36 | . | 104 | 19 | 150* | -6 | 177 | 48 | 104
Cn1c(CN2CCN(C(=O)COc3ccccc3)CC2)nc2cc([N+](=O)[O-])ccc21 | 1 | 0.018 | 152* | 0 | 106 | -6 | 98 | -2 | 102
Cc1ccc(C(O)(C(=O)NNC(=O)CN2CCN(C)CC2)c2ccc(C)cc2)cc1 | 5 | -0.33 | 67*[inhibitor] | 0 | 101 | 1 | 106 | 6 | 107
Cc1nn(C2CCOC(C)(C)C2)c2c1C(c1ccc(OC(C)C)cc1)SCC(=O)N2 (stereo unspecified) | 20 | 0.53 | 99 | 1 | 98 | -5 | . | . | .
Cc1nn(Cc2ccccc2Cl)c(Cl)c1C(=O)O | 4 | 0.45 | 100 | -2 | 100 | -30 | . | . | .
CCC(=O)Nc1ccc(Cl)c(Cl)c1 | -4 | . | . | . | . | 2 | . | . | .
C[C@@H]1C(=O)O[C@H]2[C@H](O)[C@]34[C@@H]5OC(=O)[C@]3(OC3OC(=O)[C@H](O)C34[C@H](C(C)(C)C)[C@@H]5O)[C@@]12O (stereo partly specified) | 9 | . | . | . | . | 4 | . | . | .
ON1C2CCCCC2N(O)C1c1ccccc1 (stereo unspecified) | 6 | 0.54 | 22*[inhibitor] | -33 | 33*[inhibitor] | 4 | 103 | 3 | 103
N#CC(C#N)=NNc1ccc(-n2ccc(C(F)(F)F)n2)cc1 | 27 | -0.042 | 93 | -6 | 91 | 8 | . | . | .
CC1=NCCc2c1[nH]c1cc(O)ccc21 | -18 | . | . | . | . | -127 | . | . | .
CCOc1c(Cl)cc(CNCCc2c[nH]c3ccccc23)cc1OC | 8 | 2.4 | 102 | 38 | 156* | -6 | 127 | 13 | 102
